Assay results as given in ChEMBL document CHEMBL4425108, “A Selective and Slowly Reversible Inhibitor of l-Type Amino Acid Transporter 1 (LAT1) Potentiates Antiproliferative Drug Efficacy in Cancer Cells” (J Med Chem, 2016).
Activity calls are given as the source filed them. The calls are words filed in the database; no cut-off is given here.

Experiments:
MCF7 [1] = experiment: Antiproliferative activity against human MCF7 cells assessed as reduction in cell viability measured after 72 hrs by resazurin dye-based fluorimetric analysis; assay type: functional; conditions: for IC50: MCF7, 72 h
How it was run: (§1)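 MCF-7 cells were seeded at 2 × 10^4 cells/well on collagen-coated plates and treated one day later. Agents were given alone or combined (25 or 100 µM with 100 µM partner drug) in growth medium for 3 days. Viability was read daily by resazurin fluorescence (ex 560/em 590 nm) and expressed relative to untreated controls.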

MCF7 [2] = experiment: Antiproliferative activity against human MCF7 cells assessed as reduction in cell viability at 100 measured after 72 hrs by resazurin dye-based fluorimetric analysis; assay type: functional; how it was run: as §1
MCF7 [3] = experiment: Antiproliferative activity against human MCF7 cells assessed as reduction in cell viability at 100 measured after 24 hrs by resazurin dye-based fluorimetric analysis; assay type: functional; how it was run: as §1
MCF7 [4] = experiment: Antiproliferative activity against human MCF7 cells assessed as reduction in cell viability at 100 measured after 48 hrs by resazurin dye-based fluorimetric analysis; assay type: functional; how it was run: as §1
HT-29 = experiment: Growth inhibition of human HT-29 cells measured after 96 hrs by Coulter counter based cell counting method; assay type: functional; conditions: HT-29, 96 h
[5] = molecular target: T1, Large neutral amino acids transporter small subunit 1 (Homo sapiens, UniProt Q01650); experiment: Inhibition of [14C]-L-leucine uptake at LAT1 in human YD-38 cells after 1 hr by liquid scintillation counting; assay type: cell-based
[6] = Ratio of IC50 for human YD-38 cells to IC50 for leucine uptake at LAT1 in human YD-38 cells
[7] = Ratio of IC50 for human HT-29 cells to IC50 for leucine uptake at LAT1 in human HT-29 cells
[8] = Growth inhibition of human YD38 cells measured after 4 days by MTT assay; assay type: functional; conditions: 96 h
[9] = molecular target: T1, Large neutral amino acids transporter small subunit 1; experiment: Inhibition of LAT1 in human MCF7 cells assessed as potentiation of bestatin-induced antiproliferative activity by measuring reduction in cell viability at 100 uM measured after 72 hrs by resazurin dye-based fluorimetric analysis
How it was run: (§2)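 MCF-7 cells seeded 2 × 10^4/well on collagen-coated plates, treated one day later in growth medium with inhibitor (25 or 100 µM) plus bestatin or cisplatin (100 µM) for up to 3 days. Viability read daily by resazurin fluorescence (ex 560/em 590 nm). Viability is treated relative to untreated control. Mean ± SD, n=3.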

[10] = molecular target: T1, Large neutral amino acids transporter small subunit 1; experiment: Inhibition of LAT1 in human MCF7 cells assessed as potentiation of cisplatin-induced antiproliferative activity by measuring reduction in cell viability at 100 uM measured after 48 hrs by resazurin dye-based fluorimetric analysis; how it was run: as §2
[11] = molecular target: T1, Large neutral amino acids transporter small subunit 1; experiment: Drug uptake in human MCF7 cells assessed as LAT1 mediated drug transport per mg of protein at 100 uM after 30 mins by HPLC analysis; assay type: ADME, cell-based; conditions: mcf7, 0.5 h
How it was run: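 MCF-7 monolayers were incubated with 100 µM compound in HBSS at 37 °C for 5 or 30 min. Cells got three washes with ice-cold or warm (37 °C) HBSS; in the warm 30 min arm they were washed after 5 min and again after 30 min. Lysates (0.1 M NaOH) were quantified by HPLC-UV against a spiked lysate standard curve and normalised to protein (Bio-Rad assay).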

[12] = molecular target: T1, Large neutral amino acids transporter small subunit 1; experiment: Inhibition of LAT1 in human MCF7 cells assessed as potentiation of cisplatin-induced antiproliferative activity by measuring reduction in cell viability at 100 uM measured after 24 hrs by resazurin dye-based fluorimetric analysis; how it was run: as §2
[13] = molecular target: T1, Large neutral amino acids transporter small subunit 1; experiment: Inhibition of LAT1 in human MCF7 cells assessed as potentiation of bestatin-induced antiproliferative activity by measuring reduction in cell viability at 100 uM measured after 24 hrs by resazurin dye-based fluorimetric analysis; how it was run: as §2
[14] = molecular target: T1, Large neutral amino acids transporter small subunit 1; experiment: Potency index, ratio of IC50 for 2-amino-2-norbornanecarboxylic acid to IC50 for test compound for inhibition of [14C]-L-leucine uptake at LAT1 in human MCF7 cells; assay type: cell-based
[15] = molecular target: T1, Large neutral amino acids transporter small subunit 1; experiment: Inhibition of LAT1 in human MCF7 cells assessed as potentiation of cisplatin-induced antiproliferative activity by measuring reduction in cell viability at 100 uM measured after 72 hrs by resazurin dye-based fluorimetric analysis; how it was run: as §2
[16] = molecular target: T1, Large neutral amino acids transporter small subunit 1; experiment: Inhibition of LAT1 in human MCF7 cells assessed as potentiation of bestatin-induced antiproliferative activity by measuring reduction in cell viability at 100 uM measured after 48 hrs by resazurin dye-based fluorimetric analysis; how it was run: as §2
[17] = molecular target: T1, Large neutral amino acids transporter small subunit 1; experiment: Competitive inhibition of [14C]-L-leucine uptake at LAT1 in human MCF7 cells preincubated for 5 mins followed by addition of substrate measured during 5 mins by liquid scintillation counting; assay type: cell-based

T1 sequence (Q01650 whole entry): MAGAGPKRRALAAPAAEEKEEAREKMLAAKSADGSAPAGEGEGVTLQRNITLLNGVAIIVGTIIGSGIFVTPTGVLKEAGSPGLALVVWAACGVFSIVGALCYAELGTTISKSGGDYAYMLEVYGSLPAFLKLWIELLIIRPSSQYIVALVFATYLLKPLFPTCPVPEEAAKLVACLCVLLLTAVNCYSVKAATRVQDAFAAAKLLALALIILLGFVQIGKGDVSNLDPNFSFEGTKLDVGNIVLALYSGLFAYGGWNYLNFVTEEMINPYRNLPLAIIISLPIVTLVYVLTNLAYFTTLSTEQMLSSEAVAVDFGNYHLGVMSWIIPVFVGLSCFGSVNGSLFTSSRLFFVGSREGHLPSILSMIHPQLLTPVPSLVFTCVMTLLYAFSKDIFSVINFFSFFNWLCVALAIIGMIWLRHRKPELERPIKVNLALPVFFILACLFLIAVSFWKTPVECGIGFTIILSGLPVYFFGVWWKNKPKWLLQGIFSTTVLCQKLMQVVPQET

CC(C)C[C@H](NC(=O)[C@@H](O)[C@H](N)Cc1ccccc1)C(=O)O [UBENIMEX]
Activity (MCF7 [1]): Dose-dependent effect | IC50 (MCF7 [1]): 541 µM | Activity (MCF7 [2]): inactive | Activity (MCF7 [3]): 3.4% | Activity (MCF7 [4]): 7.5%

Nc1cc(COc2c(Cl)cc(C[C@H](N)C(=O)O)cc2Cl)c2oc(-c3ccccc3)nc2c1
IC50 (HT-29): 4.1 µM | IC50 [5]: 790 nM | Ratio IC50 [6]: 68 - 87 | Ratio IC50 [7]: 68 - 87 | IC50 [8]: 69 µM

NC1(C(=O)O)CC2CCC1C2 (centres undefined)
Activity (MCF7 [1]): Dose-dependent effect | IC50 (MCF7 [1]): 362 µM | Activity [9]: 3.13% | Activity (MCF7 [2]): 24.1% | Activity [10]: inactive | Drug uptake [11]: 11.9 nmol/mg | Activity [12]: 35.9% | Activity [13]: 30.8% | Ratio IC50 [14]: 6 to 6.2 | Activity (MCF7 [3]): 13.9% | Activity [15]: 42.7% | Activity (MCF7 [4]): inactive | Activity [16]: inactive | IC50 [17]: 112 µM
